According to ChEMBL document CHEMBL1156948, “Statistical molecular design of a focused salicylidene acylhydrazide library and multivariate QSAR of inhibition of type III secretion in the Gram-negative bacterium Yersinia” (Bioorg Med Chem, 2010):
Activity calls are given as the source filed them. No rule for the calls is given here.

Tests used:
[1] = system: Yersinia pseudotuberculosis YPIII; test: Inhibition of T3S in Yersinia pseudotuberculosis YPIII expressing yopE-luxAB at 3.13 uM after 3 hrs by luciferase reporter gene assay
Outline: (§1)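 Strain YPIII pIB102 (yopE-luxAB) grown overnight at room temperature in BHI with 5 mM EGTA and 20 mM MgCl2 (calcium depletion), adjusted to OD600 0.088–0.095. Compound added from DMSO at 1.56–200 µM final (eight concentrations). Shaken 1 h at room temperature, then 2 h at 37 °C. Decanal added and light emission read immediately. Triplicates, repeated at least three times.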

[2] = system: Yersinia pseudotuberculosis; test: Antibacterial activity against Yersinia pseudotuberculosis expressing pIB102 at 100 uM after 23 hrs by broth dilution assay; assay type: functional, organism-based
Outline: (§2)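 Wild-type pIB102 grown overnight in LB at room temperature, diluted to OD600 = 0.1 in LB with 2.5 mM CaCl2. Compound added from DMSO stock to final 50 and 100 µM. Incubated at 37 °C with absorbance at 595 nm read over 23 h.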

[3] = system: Yersinia pseudotuberculosis YPIII; test: Inhibition of T3S in Yersinia pseudotuberculosis YPIII expressing yopE-luxAB at 6.25 uM after 3 hrs by luciferase reporter gene assay; outline: as §1
[4] = system: Yersinia pseudotuberculosis YPIII; test: Inhibition of T3S in Yersinia pseudotuberculosis YPIII expressing yopE-luxAB at 200 uM after 3 hrs by luciferase reporter gene assay; outline: as §1
[5] = system: Yersinia pseudotuberculosis YPIII; test: Inhibition of T3S in Yersinia pseudotuberculosis YPIII expressing yopE-luxAB at 1.56 uM after 3 hrs by luciferase reporter gene assay; outline: as §1
Escherichia coli [6] = test: Antibacterial activity against Escherichia coli DH5[alpha] at 100 uM after 23 hrs by broth dilution assay; assay type: functional, organism-based
Outline: (§3)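 Overnight LB culture of E. coli DH5α grown at 37 °C, diluted to OD600 0.1 in LB with 2.5 mM CaCl2; compound added from DMSO stock to final 50 or 100 µM. Incubated at 37 °C with absorbance at 595 nm followed over 23 h.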

[7] = system: Yersinia pseudotuberculosis YPIII; test: Inhibition of T3S in Yersinia pseudotuberculosis YPIII expressing yopE-luxAB at 100 uM after 3 hrs by luciferase reporter gene assay; outline: as §1
[8] = system: Yersinia pseudotuberculosis; test: Antibacterial activity against Yersinia pseudotuberculosis expressing pIB102 at 50 uM after 23 hrs by broth dilution assay; assay type: functional, organism-based; outline: as §2
[9] = system: Yersinia pseudotuberculosis YPIII; test: Inhibition of T3S in Yersinia pseudotuberculosis YPIII expressing yopE-luxAB at 12.5 uM after 3 hrs by luciferase reporter gene assay; outline: as §1
[10] = system: Yersinia pseudotuberculosis YPIII; test: Inhibition of T3S in Yersinia pseudotuberculosis YPIII expressing yopE-luxAB at 50 uM after 3 hrs by luciferase reporter gene assay; outline: as §1
[11] = system: Yersinia pseudotuberculosis YPIII; test: Inhibition of T3S in Yersinia pseudotuberculosis YPIII expressing yopE-luxAB at 25 uM after 3 hrs by luciferase reporter gene assay; outline: as §1
Escherichia coli [12] = test: Antibacterial activity against Escherichia coli DH5[alpha] at 50 uM after 23 hrs by broth dilution assay; assay type: functional, organism-based; outline: as §3

Row | Compound | inhibition [1] | Activity [2] | inhibition [3] | inhibition [4] | inhibition [5] | Activity (Escherichia coli [6]) | inhibition [7] | Activity [8] | inhibition [9] | inhibition [10] | inhibition [11] | Activity (Escherichia coli [12])
1 | COc1cc(/C=N/NC(=O)c2cccc(C(F)(F)F)c2)c(O)c(OC)c1 | 10% | inactive | 21% | 75% | -10% | inactive | 74% | inactive | 24% | 66% | 39% | inactive
2 | O=C(N/N=C/c1cc(F)cc(Cl)c1O)c1cc(Cl)cc(Cl)c1 | 4% | inactive | 12% | 13% | -10% | inactive | 24% | inactive | 10% | 19% | 11% | inactive
3 | COc1cccc(/C=N/NC(=O)c2ccccc2[N+](=O)[O-])c1O | 19% | inactive | 14% | 94% | -5% | inactive | 68% | inactive | 12% | 32% | 19% | inactive
4 | O=C(N/N=C/c1cccc(F)c1O)c1cccc(C(F)(F)F)c1 | 3% | inactive | 5% | 65% | -10% | inactive | 48% | inactive | 14% | 32% | 30% | inactive
5 | CC(C)(C)c1ccc(O)c(/C=N/NC(=O)c2ccc(Br)cc2)c1 | 0% | inactive | 19% | 37% | 4% | inactive | 34% | inactive | 29% | 39% | 34% | inactive
6 | CC(C)(C)c1ccc(O)c(/C=N/NC(=O)CC23CC4CC(CC(C4)C2)C3)c1 | 3% | inactive | 10% | -1% | -6% | inactive | 17% | inactive | 13% | 10% | 17% | inactive
7 | O=C(N/N=C/c1ccc(Cl)cc1O)c1ccc(Br)cc1 | 11% | inactive | 14% | 10% | -6% | inactive | 22% | inactive | 26% | 27% | 29% | inactive
8 | N#CCC(=O)N/N=C/c1cc(Br)ccc1O | 11% | inactive | 6% | 99% | 0% | inactive | 97% | inactive | 22% | 86% | 55% | inactive
9 | COc1ccc(/C=N/NC(=O)c2sc3ccccc3c2Cl)c(O)c1 | -2% | inactive | 10% | 50% | -2% | inactive | 35% | inactive | 12% | 27% | 15% | inactive
10 | COc1cc(Br)cc(/C=N/NC(=O)c2sc3ccccc3c2Cl)c1O | 10% | inactive | 12% | 39% | -6% | inactive | 40% | inactive | 20% | 34% | 23% | inactive
11 | COc1cc([N+](=O)[O-])cc(/C=N/NC(=O)CC#N)c1O | 4% | inactive | 14% | 43% | -4% | inactive | 39% | inactive | 24% | 39% | 27% | inactive
12 | O=C(N/N=C/c1c(O)cc(O)cc1O)c1sc2ccccc2c1Cl | 10% | inactive | 21% | 87% | 2% | inactive | 79% | inactive | 33% | 70% | 44% | inactive
13 | COc1cc(C(=O)N/N=C/c2cc(Cl)cc(Cl)c2O)cc(OC)c1OC | 13% | inactive | 8% | 40% | -10% | inactive | 29% | inactive | 14% | 27% | 18% | inactive
14 | COc1cc(Br)cc(/C=N/NC(=O)CCc2ccc(O)cc2)c1O | 3% | inactive | 9% | 52% | -10% | inactive | 36% | inactive | 11% | 23% | 18% | inactive
15 | COc1cccc(C(=O)N/N=C/c2cc(OC)cc(OC)c2O)c1 | 4% | inactive | 9% | 76% | -7% | inactive | 63% | inactive | 13% | 43% | 20% | inactive
16 | COc1ccc(Br)c(C(=O)N/N=C/c2cc(C(C)(C)C)ccc2O)c1 | 0% | inactive | 6% | 20% | 3% | inactive | 22% | inactive | 26% | 33% | 18% | inactive
17 | COc1ccc(Br)c(C(=O)N/N=C/c2cc([N+](=O)[O-])cc([N+](=O)[O-])c2O)c1 | 0% | inactive | 13% | 25% | -7% | inactive | 30% | inactive | 12% | 30% | 23% | inactive
